{
  "source": "ChEMBL document CHEMBL5661979",
  "about": "“Pharmacological inhibition of BMK1 suppresses tumor growth through promyelocytic leukemia protein” (Cancer Cell, 2010)",
  "key": {"[1]": {"target": "Tyrosine-protein kinase CSK (Homo sapiens, UniProt P41240)", "sequence (P41240 2-450 limits assumed)": "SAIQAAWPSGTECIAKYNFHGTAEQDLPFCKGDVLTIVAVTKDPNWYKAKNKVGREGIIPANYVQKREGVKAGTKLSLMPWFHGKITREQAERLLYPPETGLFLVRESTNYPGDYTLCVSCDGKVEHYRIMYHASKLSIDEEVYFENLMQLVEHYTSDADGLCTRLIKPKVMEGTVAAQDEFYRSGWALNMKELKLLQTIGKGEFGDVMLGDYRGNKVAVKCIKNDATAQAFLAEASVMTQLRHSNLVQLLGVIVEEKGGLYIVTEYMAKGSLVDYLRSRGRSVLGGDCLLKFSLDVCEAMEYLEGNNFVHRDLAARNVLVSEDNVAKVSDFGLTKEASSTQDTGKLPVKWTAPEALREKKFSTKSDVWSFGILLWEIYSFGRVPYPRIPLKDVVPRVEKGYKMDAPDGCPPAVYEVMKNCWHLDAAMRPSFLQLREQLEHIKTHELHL", "experiment": "Inhibition of CSK in human HeLa cells lysate at 2 uM pre incubated for 15 mins followed by ADP acyl phosphate probe addition and measured after 10 mins by LC-MS/MS analysis relative to control", "format": "subcellular", "conditions": "time 25.0 min"}, "[2]": {"target": "T1, Mixed lineage kinase domain-like protein (Homo sapiens) (UniProt Q8NB16)", "T1 sequence (whole entry)": "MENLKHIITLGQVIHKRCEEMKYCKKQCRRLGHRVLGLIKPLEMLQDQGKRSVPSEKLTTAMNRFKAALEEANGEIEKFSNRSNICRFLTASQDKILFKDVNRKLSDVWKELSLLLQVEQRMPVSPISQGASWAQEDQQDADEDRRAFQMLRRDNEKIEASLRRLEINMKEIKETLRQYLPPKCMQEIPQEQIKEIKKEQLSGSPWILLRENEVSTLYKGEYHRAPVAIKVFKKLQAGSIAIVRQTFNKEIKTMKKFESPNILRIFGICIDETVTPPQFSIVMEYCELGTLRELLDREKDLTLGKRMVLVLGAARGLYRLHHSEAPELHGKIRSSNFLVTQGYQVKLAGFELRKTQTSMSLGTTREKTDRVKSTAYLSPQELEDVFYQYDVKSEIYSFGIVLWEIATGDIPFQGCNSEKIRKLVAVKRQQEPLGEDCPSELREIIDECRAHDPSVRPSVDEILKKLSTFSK", "experiment": "Inhibition of MLKL in human HeLa cells lysate at 2 uM pre incubated for 15 mins followed by ADP acyl phosphate probe addition and measured after 10 mins by LC-MS/MS analysis relative to control", "format": "subcellular", "conditions": "time 25.0 min"}, "[3]": {"experiment": "Inhibition of MSK1/2 in human HeLa cells lysate at 10 uM pre incubated for 15 mins followed by ADP acyl phosphate probe addition and measured after 10 mins by LC-MS/MS analysis relative to control", "conditions": "25 min, condition cancer"}, "[4]": {"target": "T2, Serine/threonine-protein kinase Chk1 (Homo sapiens) (UniProt O14757)", "T2 sequence (whole entry)": "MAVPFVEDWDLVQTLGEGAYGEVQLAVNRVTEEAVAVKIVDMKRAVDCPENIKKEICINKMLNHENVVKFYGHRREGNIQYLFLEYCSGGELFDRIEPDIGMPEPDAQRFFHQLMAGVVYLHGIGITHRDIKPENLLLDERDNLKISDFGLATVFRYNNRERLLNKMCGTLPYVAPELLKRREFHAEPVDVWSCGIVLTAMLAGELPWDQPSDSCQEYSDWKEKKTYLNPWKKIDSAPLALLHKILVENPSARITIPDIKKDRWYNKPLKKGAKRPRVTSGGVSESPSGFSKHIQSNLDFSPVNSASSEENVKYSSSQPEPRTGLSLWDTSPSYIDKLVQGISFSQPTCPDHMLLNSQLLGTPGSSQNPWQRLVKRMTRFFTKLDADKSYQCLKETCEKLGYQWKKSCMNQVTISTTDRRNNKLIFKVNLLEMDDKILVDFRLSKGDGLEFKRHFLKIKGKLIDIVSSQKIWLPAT", "experiment": "Inhibition of CHK1 K2 site in human HeLa cells lysate at 2 uM pre incubated for 15 mins followed by ATP acyl phosphate probe addition and measured after 10 mins by LC-MS/MS analysis relative to control", "format": "subcellular", "conditions": "time 25.0 min", "summary_of_the_method": "(§1)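 KiNativ profiling in HeLa lysate (5 mg/mL total protein). Lysate incubated 15 min with inhibitor at 50, 10, 2, 0.8 or 0 μM. ATP or ADP acylphosphate probe then added (5 μM final) and reacted 10 min. Reaction stopped with urea and analysed by targeted MS, using up to four fragment ions per kinase peptide-probe conjugate. % inhibition taken against untreated lysate. Run in duplicate.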"}, "[5]": {"target": "Serine/threonine-protein kinase PLK1 (Homo sapiens, UniProt P53350)", "sequence (P53350 whole entry)": "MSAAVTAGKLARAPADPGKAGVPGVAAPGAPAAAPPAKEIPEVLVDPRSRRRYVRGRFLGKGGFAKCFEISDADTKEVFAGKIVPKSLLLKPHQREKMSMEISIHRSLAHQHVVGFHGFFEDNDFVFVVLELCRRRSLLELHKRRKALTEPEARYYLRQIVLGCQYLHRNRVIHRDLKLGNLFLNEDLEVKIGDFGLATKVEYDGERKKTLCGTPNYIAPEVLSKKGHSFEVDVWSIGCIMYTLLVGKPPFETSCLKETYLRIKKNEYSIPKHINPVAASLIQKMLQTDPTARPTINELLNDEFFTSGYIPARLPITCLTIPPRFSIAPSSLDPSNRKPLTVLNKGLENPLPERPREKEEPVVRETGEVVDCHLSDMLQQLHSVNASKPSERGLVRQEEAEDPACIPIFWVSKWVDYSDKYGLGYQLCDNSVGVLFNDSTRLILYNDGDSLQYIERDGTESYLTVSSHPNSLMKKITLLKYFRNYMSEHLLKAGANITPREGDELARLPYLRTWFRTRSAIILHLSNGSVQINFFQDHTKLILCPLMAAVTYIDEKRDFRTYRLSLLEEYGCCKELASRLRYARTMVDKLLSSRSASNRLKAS", "experiment": "Inhibition of PLK1 K2 site in human HeLa cells lysate pre incubated for 15 mins followed by ATP acyl phosphate probe addition and measured after 10 mins by LC-MS/MS analysis", "format": "subcellular"}, "[6]": {"target": "Cyclin-dependent kinase 8/19 (Homo sapiens, UniProt P49336+Q9BWU1)", "sequence (P49336 whole entry, looked up)": "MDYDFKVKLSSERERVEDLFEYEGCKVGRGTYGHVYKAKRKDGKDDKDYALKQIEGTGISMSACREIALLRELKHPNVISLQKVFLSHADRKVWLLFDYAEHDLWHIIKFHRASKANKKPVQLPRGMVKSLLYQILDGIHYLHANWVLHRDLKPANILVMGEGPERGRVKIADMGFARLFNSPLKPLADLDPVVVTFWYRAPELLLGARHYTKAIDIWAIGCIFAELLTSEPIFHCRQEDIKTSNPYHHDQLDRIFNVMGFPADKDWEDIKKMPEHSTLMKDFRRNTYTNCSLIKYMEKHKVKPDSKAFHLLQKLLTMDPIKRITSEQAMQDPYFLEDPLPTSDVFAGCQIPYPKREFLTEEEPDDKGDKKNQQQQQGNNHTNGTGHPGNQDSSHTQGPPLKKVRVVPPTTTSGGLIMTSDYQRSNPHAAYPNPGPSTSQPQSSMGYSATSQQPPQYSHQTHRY", "sequence (Q9BWU1 whole entry, looked up)": "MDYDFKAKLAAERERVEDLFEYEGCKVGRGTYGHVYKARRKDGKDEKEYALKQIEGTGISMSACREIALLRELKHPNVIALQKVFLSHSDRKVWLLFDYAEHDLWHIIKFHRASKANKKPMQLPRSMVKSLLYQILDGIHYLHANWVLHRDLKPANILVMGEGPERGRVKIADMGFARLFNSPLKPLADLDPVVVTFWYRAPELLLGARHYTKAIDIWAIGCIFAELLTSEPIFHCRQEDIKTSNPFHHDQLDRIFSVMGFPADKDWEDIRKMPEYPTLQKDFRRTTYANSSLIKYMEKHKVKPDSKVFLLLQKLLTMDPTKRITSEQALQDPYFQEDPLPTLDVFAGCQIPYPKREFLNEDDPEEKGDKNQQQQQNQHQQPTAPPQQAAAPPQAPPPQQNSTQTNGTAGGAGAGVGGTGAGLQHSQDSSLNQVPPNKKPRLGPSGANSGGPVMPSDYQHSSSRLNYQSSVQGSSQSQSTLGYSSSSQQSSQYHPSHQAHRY", "experiment": "Inhibition of CDK8/CDK11 in human HeLa cells lysate at 2 uM pre incubated for 15 mins followed by ATP acyl phosphate probe addition and measured after 10 mins by LC-MS/MS analysis relative to control", "format": "subcellular", "conditions": "time 25.0 min", "summary_of_the_method": "as §1"}, "[7]": {"target": "Cyclin-dependent kinase 2 (Homo sapiens, UniProt P24941)", "experiment": "Inhibition of CDK2 K1 site in human HeLa cells lysate at 10 uM pre incubated for 15 mins followed by ATP acyl phosphate probe addition and measured after 10 mins by LC-MS/MS analysis relative to control", "format": "subcellular", "conditions": "time 25.0 min", "summary_of_the_method": "as §1"}, "[8]": {"target": "Serine/threonine-protein kinase mTOR (Homo sapiens, UniProt P42345)", "experiment": "Inhibition of FRAP in human HeLa cells lysate pre incubated for 15 mins followed by ATP acyl phosphate probe addition and measured after 10 mins by LC-MS/MS analysis", "format": "subcellular"}, "[9]": {"experiment": "Inhibition of MAP3K2/MAP3K3 in human HeLa cells lysate pre incubated for 15 mins followed by ATP acyl phosphate probe addition and measured after 10 mins by LC-MS/MS analysis", "format": "subcellular"}, "[10]": {"target": "Ribosomal protein S6 kinase alpha-3 (Homo sapiens, UniProt P51812)", "sequence (P51812 whole entry, the tested form may be a part)": "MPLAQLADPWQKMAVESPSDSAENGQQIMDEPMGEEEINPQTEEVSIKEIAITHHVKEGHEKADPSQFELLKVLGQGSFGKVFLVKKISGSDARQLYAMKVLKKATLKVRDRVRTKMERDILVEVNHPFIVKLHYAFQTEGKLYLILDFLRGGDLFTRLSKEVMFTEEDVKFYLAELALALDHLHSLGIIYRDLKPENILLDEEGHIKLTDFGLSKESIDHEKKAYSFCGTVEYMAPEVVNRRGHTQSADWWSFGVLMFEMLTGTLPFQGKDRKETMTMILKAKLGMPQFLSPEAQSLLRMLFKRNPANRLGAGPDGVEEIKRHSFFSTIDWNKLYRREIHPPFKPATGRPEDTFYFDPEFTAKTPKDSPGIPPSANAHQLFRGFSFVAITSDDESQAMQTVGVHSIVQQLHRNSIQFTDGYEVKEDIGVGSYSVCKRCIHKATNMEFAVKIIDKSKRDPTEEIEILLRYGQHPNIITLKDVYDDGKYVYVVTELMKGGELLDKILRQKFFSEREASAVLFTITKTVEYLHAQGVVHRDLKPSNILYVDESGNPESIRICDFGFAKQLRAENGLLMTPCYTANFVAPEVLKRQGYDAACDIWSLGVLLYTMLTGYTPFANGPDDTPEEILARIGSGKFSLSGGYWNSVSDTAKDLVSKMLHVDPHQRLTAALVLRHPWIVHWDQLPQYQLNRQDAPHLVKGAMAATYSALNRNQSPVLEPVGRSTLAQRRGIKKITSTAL", "experiment": "Inhibition of RSK2 domain 2 in human HeLa cells lysate at 2 uM pre incubated for 15 mins followed by ATP acyl phosphate probe addition and measured after 10 mins by LC-MS/MS analysis relative to control", "format": "subcellular", "conditions": "time 25.0 min"}, "[11]": {"target": "T3, Interleukin-1 receptor-associated kinase 4 (Homo sapiens) (UniProt Q9NWZ3)", "T3 sequence (whole entry)": "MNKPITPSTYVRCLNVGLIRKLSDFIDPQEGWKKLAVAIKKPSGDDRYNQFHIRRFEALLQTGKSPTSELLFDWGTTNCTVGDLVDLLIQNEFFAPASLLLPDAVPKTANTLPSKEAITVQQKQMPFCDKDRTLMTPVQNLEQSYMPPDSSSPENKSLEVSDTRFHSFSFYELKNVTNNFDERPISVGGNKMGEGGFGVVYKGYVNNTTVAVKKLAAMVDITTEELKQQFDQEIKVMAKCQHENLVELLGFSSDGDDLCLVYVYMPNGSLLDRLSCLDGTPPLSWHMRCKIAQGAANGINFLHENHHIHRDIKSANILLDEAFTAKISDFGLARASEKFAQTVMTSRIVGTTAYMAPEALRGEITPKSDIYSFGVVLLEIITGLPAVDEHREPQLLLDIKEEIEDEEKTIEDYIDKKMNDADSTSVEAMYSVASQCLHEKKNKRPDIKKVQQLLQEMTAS", "experiment": "Inhibition of IRAK4 in human HeLa cells lysate at 10 uM pre incubated for 15 mins followed by ATP acyl phosphate probe addition and measured after 10 mins by LC-MS/MS analysis relative to control", "format": "subcellular", "conditions": "time 25.0 min"}, "[12]": {"experiment": "Inhibition of SRPK1/2 in human HeLa cells lysate at 50 uM pre incubated for 15 mins followed by ADP acyl phosphate probe addition and measured after 10 mins by LC-MS/MS analysis relative to control", "conditions": "25 min, condition cancer"}, "[13]": {"experiment": "Toxicity in C57Bl/6 mouse assessed as effect on calcium level at 50 mg/kg, ip for 14 days (reference value: 9.9 mg/dl)", "format": "organism-based", "conditions": "in vivo, 336 h, time 14 day"}},
  "data": [
    {"smiles": "CCOc1cc(N2CCC(O)CC2)ccc1Nc1ncc2c(n1)N(C)c1ccccc1C(=O)N2C", "values": [
      {"measurement": "inhibition", "setting": "[1]", "value": 11.6, "unit": "%"},
      {"measurement": "inhibition", "setting": "[2]", "value": 35.6, "unit": "%"},
      {"measurement": "inhibition at 10 µM", "setting": "[3]", "value": 37.4, "unit": "%"},
      {"measurement": "inhibition", "setting": "[4]", "value": -2, "unit": "%"},
      {"measurement": "IC50", "setting": "[5]", "value": "> 50", "unit": "µM"},
      {"measurement": "inhibition", "setting": "[6]", "value": -7.5, "unit": "%"},
      {"measurement": "inhibition", "setting": "[7]", "value": -9.1, "unit": "%"},
      {"measurement": "IC50", "setting": "[8]", "value": "> 50", "unit": "µM"},
      {"measurement": "IC50", "setting": "[9]", "value": "> 50", "unit": "µM"},
      {"measurement": "inhibition", "setting": "[10]", "value": -9.6, "unit": "%"},
      {"measurement": "inhibition", "setting": "[11]", "value": 10.5, "unit": "%"},
      {"measurement": "inhibition at 50 µM", "setting": "[12]", "value": -53.5, "unit": "%"},
      {"measurement": "Activity", "setting": "[13]", "value": 9.1, "unit": "mg/dL"}
    ]}
  ]
}
